High-throughput results from PubChem BioAssay.
The list is not random: actives were taken first. Their share in the collection is about 1.7%.
Rpn11 inh = Rpn11 (PSMD14) deubiquitinase inhibitors, primary screen, biochemical, fluorescence polarization, uHTS; 26S proteasome non-ATPase regulatory subunit 14 (Homo sapiens), O00487; human 26S proteasome, Ub4-pepOG fluorescence polarization; 20S core pre-blocked with epoxomicin; inhibition, % at 20 µM; 360,000 tested, 0.59% active; AID 588493, 2011;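 active means inhibition at 20 µM, scaled to each plate's controls, above about 33%, limit read from the data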
TPT1 inhibitor = Candida albicans TPT1 enzyme inhibitors, primary screen, biochemical, fluorescence polarization | inhibition, % at 5 µM | 300,000 tested, 0.81% active | recombinant caTPT1, FP RNA substrate dephosphorylation | tRNA 2'-phosphotransferase TPT1 (Candida albicans SC5314) | AID 1962, 2009;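 active means inhibition above the mean of all tested compounds plus 3 SD, set per screening campaign, cut at about 24% in these data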
CSN inh = inhibitors of CSN-mediated cullin deneddylation, primary screen, biochemical, fluorescence polarization, uHTS | Purified CSN, SCF-Nedd8-OG deneddylation | 360,000 tested, 0.38% active | AID 651999, 2013 | inhibition, % at 12.5 µM;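 active means pattern-corrected inhibition above about 35%, with an unprinted fluorescence ratio check between 0.5 and 1.5, limit read from the data, passing the limit was not always enough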
Target sequence (Q92905 whole entry, looked up, one chain of several): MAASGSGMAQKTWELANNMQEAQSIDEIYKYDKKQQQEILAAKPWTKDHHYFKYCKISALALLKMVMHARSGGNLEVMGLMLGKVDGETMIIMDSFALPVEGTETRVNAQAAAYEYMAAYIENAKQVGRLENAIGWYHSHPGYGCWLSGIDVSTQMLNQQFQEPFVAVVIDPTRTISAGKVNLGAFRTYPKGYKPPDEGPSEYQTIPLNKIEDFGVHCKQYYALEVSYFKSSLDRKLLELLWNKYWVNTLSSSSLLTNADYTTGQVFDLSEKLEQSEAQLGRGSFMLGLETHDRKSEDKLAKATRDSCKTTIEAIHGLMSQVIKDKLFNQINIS
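Test system: Human Csn5 produced in HEK293T cells | Compound: 12.5 µM single point | Times: 90 min, room temperature | Signal: Fluorescence polarization readout | Read-out basis: % inhibition of substrate cleavage by Csn5 | Controls: no-enzyme wells high, enzyme-with-substrate wells low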
IDE cell activ = human IDE activators in live cells, primary screen, fluorescence polarization, HEK cells, FAbeta-B substrate. Insulin-degrading enzyme (Homo sapiens), P14735. FAbeta-B cleavage; 0% vehicle, 100% cell-free pure enzyme wells. activation, % at 5.96 µM. 340,000 tested, 0.073% active. AID 493087, 2011;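 active means activation above the mean of all tested compounds plus 3 SD, set per screening campaign, cut at about 17% in these data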
HNF4A DNA FP = change in binding of human HNF4A to DNA, primary screen, biochemical, fluorescence polarization, FITC-DNA; 360,000 tested, 0.3% active; activity change, % at 10 µM; Hepatocyte nuclear factor 4-alpha (Homo sapiens), P41235; 1 h; AID 1224865, 2016; in the data active means activity change above about 30%, passing the limit was not always enough
IDE cell inh = human IDE inhibitors in live cells, primary screen, fluorescence polarization, HEK cells, FAbetaB substrate | FAbetaB cleavage | 320,000 tested, 0.41% active | Insulin-degrading enzyme (Homo sapiens), P14735 | AID 434962, 2010 | inhibition, % at 5.59 µM;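 active means percent inhibition above the average of all tested compounds plus 3 SD, set per screening campaign, cut at about 16% in these data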;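 further: IDE supplied by intact live HEK cells; FP after avidin binding of uncleaved biotin substrate so inhibition keeps polarization high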
Rpn11 inh conf = Rpn11 (PSMD14) deubiquitinase inhibitors, confirmation, biochemical, fluorescence polarization, single concentration. 1,900 tested, 29% active. shares compounds with Rpn11 inh. purified human 26S proteasome, Ub4-pepOG fluorescence polarization; proteasome pretreated with epoxomicin. inhibition, % at 20 µM
MMP-2 counter-1 = MMP-2 enzyme inhibition, confirmation, counter-screen for RPN11 inhibitor project, biochemical, fluorescence, single concentration | recombinant MMP-2, FRET peptide cleavage fluorescence | 1,900 tested, 4% active | shares compounds with Rpn11 inh | inhibition, % at 20 µM | AID 602330, 2012;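 further: human MMP-2 activated beforehand with APMA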
Thrombin FP = bovine thrombin protease inhibition, confirmation, counter-screen for Rpn11 inhibitor project, biochemical, fluorescence polarization, single concentration | AID 602333, 2012 | shares compounds with Rpn11 inh | inhibition, % at 20 µM | 1,900 tested, 13% active | bovine thrombin cleavage of Ub4-pepOG;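 active means mean inhibition at least 40% at 20 µM, or signal 3 deviations below plate average, so some actives read negative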
CSN5 deneddyl = Csn5 deneddylation inhibitors, confirmation, biochemical, fluorescence polarization, single concentration, SCF-Nedd8OG substrate; Csn5 deneddylation of SCF-Nedd8OG, 90 min; 540 tested, 62% active; inhibition, % at 16.6 µM; AID 720654, 2013; shares compounds with CSN inh; in the data active means inhibition above about 50%
MMP-2 counter-2 = MMP-2 protease inhibition counter-screen, confirmation, counter-screen for CSN deneddylation inhibitor project, biochemical, fluorescence, single concentration; shares compounds with CSN inh; recombinant MMP-2, FRET substrate fluorescence, 60 min; inhibition, % at 16.6 µM; 540 tested, 33% active; AID 720655, 2013;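 active means corrected plate-normalized z-score of 5 or more, or -5 or less, or inhibition of 15% or more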
Thrombin counter = blocks bovine thrombin in a CSN deneddylation counter-screen; 540 tested, 49% active; AID 720656; bovine thrombin cleavage of Ub4-pepOG, fluorescence polarization; inhibition, % at 16.6 µM; shares compounds with CSN inh;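 active means inhibition at or above a set limit, with a fluorescence interference ratio between 0.5 and a set maximum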
HNF4A confirm = change in HNF4A binding to DNA, retest, confirmation, biochemical, fluorescence polarization, FITC-DNA; shares compounds with HNF4A DNA FP; 210 tested, 99% active; AID 1224897, 2016; activity change, % at 12.5 µM; 1 h; call rule not given here
Each line names hits and unclear results; the compound was inactive in the other large screens (follow-up assays come after a bar, where shown). Unless noted, no stated cut-off is given here; in the data, active means inhibition above about 40%; inactive means the rest.

COc1ccc(C(=O)N/N=C/c2ccc(OC(=O)c3cccs3)cc2)cc1	none
Cc1nc(S/C(=C\c2ccc(-c3ccc(C(=O)O)c(Cl)c3)o2)C(=O)O)n[nH]1	Rpn11 inh 67, CSN inh 73 (no result: TPT1 inhibitor, IDE cell inh) | Rpn11 inh conf 197 | MMP-2 counter-1 inactive | Thrombin FP inactive | MMP-2 counter-2 19 | Thrombin counter inactive
Cn1c(NCC2CCCCC2)nc2cc(-c3ccsc3)sc2c1=O	none (no result: TPT1 inhibitor, IDE cell activ, IDE cell inh)
COc1cccc(-c2cnc(C(O)c3ccc(Cl)cc3)[nH]2)c1 (stereo not given)	none (no result: TPT1 inhibitor, IDE cell activ, IDE cell inh)
O=C(O)CN1C(=O)/C(=C\c2cc(Br)ccc2OCc2ccc(Cl)cc2Cl)SC1=S	Rpn11 inh 80, CSN inh 36 | Rpn11 inh conf inactive | MMP-2 counter-1 inactive | Thrombin FP 79 | CSN5 deneddyl inactive | MMP-2 counter-2 inactive | Thrombin counter inactive
Cc1nnn(-c2nonc2N)c1C(=O)N/N=C/c1ccccc1O	CSN inh 44 | CSN5 deneddyl inactive | MMP-2 counter-2 23 | Thrombin counter inactive
COc1ccc(Br)cc1/C=c1\sc2nc(-c3ccco3)nn2c1=O	Rpn11 inh 91, CSN inh 41 | Rpn11 inh conf inactive | MMP-2 counter-1 inactive | Thrombin FP inactive | CSN5 deneddyl 70 | MMP-2 counter-2 inactive | Thrombin counter inactive
COc1ccc(CC(=O)Nc2ccc(-c3nnc(-c4ccccc4)o3)cc2)cc1OC	Rpn11 inh 69, CSN inh 46, HNF4A DNA FP 36 | Rpn11 inh conf inactive | MMP-2 counter-1 inactive | Thrombin FP inactive | HNF4A confirm 73
CNc1cncc(-c2cccnc2)n1	none (no result: TPT1 inhibitor, IDE cell activ, IDE cell inh)
O=C(O)CC/C(=C/c1cccc(NC(=O)c2ccccc2Cl)c1)c1nc2ccccc2s1	none (no result: TPT1 inhibitor, IDE cell inh)
O=C(C[C@@H]1CC[C@@H]2[C@H](COC[C@H](O)CN2C(=O)Nc2ccc(F)cc2)O1)NCCc1ccncc1	none (no result: Rpn11 inh, TPT1 inhibitor, IDE cell activ, IDE cell inh)
O=C(Cc1ccc(Cl)c(Cl)c1)Nc1ccc(S(=O)(=O)Nc2ncccn2)cc1	none
CN(CC(=O)Nc1cccc(Cl)c1)S(=O)(=O)/C=C/c1ccccc1	none (no result: TPT1 inhibitor, IDE cell activ, IDE cell inh)
COc1ccc(C2=NN(c3ccccc3)C(=O)/C2=C\c2ccc(O)c(OC)c2)cc1	none
C=CCN1C=C/C(=C\C=C(C#N)C#N)c2ccccc21	Rpn11 inh 103, CSN inh 35, HNF4A DNA FP 94 | Rpn11 inh conf 90 | MMP-2 counter-1 inactive | Thrombin FP 89 | HNF4A confirm 111
